The target in series [1] is Acetylcholinesterase (Electrophorus electricus, UniProt O42275). Kind of series: Inhibition of Electrophorus electricus AChE using acetylthiocholine iodide as substrate after 20 mins measured for 1 min interval for 30 mins by Ellman's method.
Series [2] deals with Cholinesterase (Equus caballus, UniProt P81908). The series is described as follows: Inhibition of equine serum BChE using butyrylthiocholine iodide as substrate after 20 mins measured for 1 min interval for 30 mins by Ellman's method. In general terms: DTNB colorimetry detects thiols as they appear.
Chain of Cholinesterase (P81908 whole entry): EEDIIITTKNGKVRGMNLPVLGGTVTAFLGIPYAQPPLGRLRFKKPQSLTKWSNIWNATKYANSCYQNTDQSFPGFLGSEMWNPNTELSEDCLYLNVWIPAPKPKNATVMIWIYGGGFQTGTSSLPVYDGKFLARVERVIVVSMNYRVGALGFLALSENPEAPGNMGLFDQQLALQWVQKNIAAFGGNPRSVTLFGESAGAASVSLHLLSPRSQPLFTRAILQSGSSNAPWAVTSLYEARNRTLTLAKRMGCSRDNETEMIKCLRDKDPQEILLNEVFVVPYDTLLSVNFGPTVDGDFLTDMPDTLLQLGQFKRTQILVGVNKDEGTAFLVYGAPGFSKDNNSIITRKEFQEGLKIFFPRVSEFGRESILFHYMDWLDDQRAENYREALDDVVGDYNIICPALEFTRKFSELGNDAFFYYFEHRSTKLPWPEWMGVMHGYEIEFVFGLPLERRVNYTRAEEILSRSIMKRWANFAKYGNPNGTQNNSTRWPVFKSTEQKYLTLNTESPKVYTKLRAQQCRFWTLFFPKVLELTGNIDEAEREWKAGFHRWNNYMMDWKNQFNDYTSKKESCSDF
Series [3] can be described thus: Solubility of the compound. In kind it is physicochemical.
Series [4] in a line: Selectivity ratio of Ki for Electrophorus electricus AChE to Ki for equine serum BChE. Summed up:
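Ki from Ellman kinetics at pH 8.0 and 30 °C after 20 min enzyme–inhibitor–DTNB preincubation. Inhibitor at several concentrations plus a water blank; ATChI or BTChI at 0.9375, 0.625, 0.325 and 0.1875 mM. A415 read every 1 min for 30 min, in triplicate. Ki from Lineweaver-Burk, Dixon and Cornish-Bowden plots; F = Ki(AChE)/Ki(BChE).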

Bounds are passed on as bounds.

Chain of Acetylcholinesterase (O42275 whole entry): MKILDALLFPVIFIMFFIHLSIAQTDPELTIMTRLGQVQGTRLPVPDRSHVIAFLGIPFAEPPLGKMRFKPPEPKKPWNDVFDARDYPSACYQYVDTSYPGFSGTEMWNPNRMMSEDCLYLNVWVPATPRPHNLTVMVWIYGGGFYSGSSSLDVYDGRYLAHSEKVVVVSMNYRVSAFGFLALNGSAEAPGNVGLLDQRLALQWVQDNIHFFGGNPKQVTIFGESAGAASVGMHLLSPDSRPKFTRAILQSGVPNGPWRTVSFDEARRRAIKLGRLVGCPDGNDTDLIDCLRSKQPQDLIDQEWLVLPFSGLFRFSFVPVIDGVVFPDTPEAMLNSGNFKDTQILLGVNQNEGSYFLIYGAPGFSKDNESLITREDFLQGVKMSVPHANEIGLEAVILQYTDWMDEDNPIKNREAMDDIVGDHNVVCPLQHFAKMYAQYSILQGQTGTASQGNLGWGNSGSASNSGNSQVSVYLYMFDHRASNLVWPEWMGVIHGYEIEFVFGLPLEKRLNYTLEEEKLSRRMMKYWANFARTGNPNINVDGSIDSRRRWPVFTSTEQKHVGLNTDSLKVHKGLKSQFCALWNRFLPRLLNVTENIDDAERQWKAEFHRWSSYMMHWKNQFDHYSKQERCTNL

As to `CC1(C)[C@@H](O)CC[C@]2(C)[C@H]3C(=O)C=C4[C@@H]5C[C@@](C)(C(=O)O/C(=N\C6CCCCC6)NC6CCCCC6)CC[C@]5(C)CC[C@@]4(C)[C@]3(C)CC[C@@H]12`, the Ki in series [1] and in series [2] was above 10 µM each time.

As for `COC(=O)[C@@]1(C)CC[C@]2(C)CC[C@]3(C)C(=CC(=O)[C@@H]4[C@@]5(C)CC[C@H](OC(=O)[C@@H](N)C(C)C)C(C)(C)[C@@H]5CC[C@]43C)[C@@H]2C1`, the solubility entry in series [3] is on record as “Insoluble”.

As to `CC1(C)[C@@H](O)CC[C@]2(C)[C@H]3C(=O)C=C4[C@@H]5C[C@@](C)(C(=O)NCCN)CC[C@]5(C)CC[C@@]4(C)[C@]3(C)CC[C@@H]12`, the Ki in series [1] and in series [2] was above 100 µM throughout.

For the molecule `CCOC(=O)[C@@]1(C)CC[C@]2(C)CC[C@]3(C)C(=CC(=O)[C@@H]4[C@@]5(C)CC[C@H](OC(=O)[C@H](N)Cc6c[nH]c7ccccc67)C(C)(C)[C@@H]5CC[C@]43C)[C@@H]2C1`, the results for the Ki in series [1] and in series [2] were 11.7 µM and above 100 µM, respectively. In addition, the Ratio Ki in series [4] is below 0.12.

Take `COC(=O)[C@@]1(C)CC[C@]2(C)CC[C@]3(C)C(=CC(=O)[C@@H]4[C@@]5(C)CC[C@H](OC(=O)[C@@H](N)CSCc6ccccc6)C(C)(C)[C@@H]5CC[C@]43C)[C@@H]2C1`: the Ki was 40.6 µM in series [1] and above 100 µM in series [2]. For the same molecule, the Ratio Ki in series [4] was below 0.41.

Consider `CC[C@H](C)[C@H](N)C(=O)O[C@H]1CC[C@]2(C)[C@H]3C(=O)C=C4[C@@H]5C[C@@](C)(C(=O)OC)CC[C@]5(C)CC[C@@]4(C)[C@]3(C)CC[C@H]2C1(C)C`, for which the solubility result in series [3] is “Insoluble”.

As to `CC1(C)[C@@H](O)CC[C@]2(C)[C@H]3C(=O)C=C4[C@@H]5C[C@@](C)(C(=O)NCCCCN)CC[C@]5(C)CC[C@@]4(C)[C@]3(C)CC[C@@H]12`, the figures for the Ki in series [1] and in series [2] were 41.8 µM and 74.3 µM, respectively. In addition, in series [4], the Ratio Ki stood at 0.56.

Take `COC(=O)[C@@]1(C)CC[C@]2(C)CC[C@]3(C)C(=CC(=O)[C@@H]4[C@@]5(C)CC[C@H](OC(=O)[C@H](C)N)C(C)(C)[C@@H]5CC[C@]43C)[C@@H]2C1` [listing 1 of 3 here]: the Ratio Ki in series [4] was below 0.21.

`C[C@H](N)C(=O)O[C@H]1CC[C@]2(C)[C@H]3C(=O)C=C4[C@@H]5C[C@@](C)(C(=O)O)CC[C@]5(C)CC[C@@]4(C)[C@]3(C)CC[C@H]2C1(C)C`: the Ki was 24 µM in series [1] and above 100 µM in series [2]. The Ratio Ki in series [4] is below 0.24.

In the case of `COC(=O)C[C@H](N)C(=O)O[C@H]1CC[C@]2(C)[C@H]3C(=O)C=C4[C@@H]5C[C@@](C)(C(=O)OC)CC[C@]5(C)CC[C@@]4(C)[C@]3(C)CC[C@H]2C1(C)C`, the solubility result in series [3] is “Insoluble”.

Regarding `CCOC(=O)[C@@]1(C)CC[C@]2(C)CC[C@]3(C)C(=CC(=O)[C@@H]4[C@@]5(C)CC[C@H](OC(=O)[C@@H](N)Cc6ccccc6)C(C)(C)[C@@H]5CC[C@]43C)[C@@H]2C1`, the Ki was 13.7 µM in series [1] and above 100 µM in series [2]. Besides, in series [4], the Ratio Ki was below 0.14.

As for `COC(=O)[C@@]1(C)CC[C@]2(C)CC[C@]3(C)C(=CC(=O)[C@@H]4[C@@]5(C)CC[C@H](OC(=O)[C@H](C)N)C(C)(C)[C@@H]5CC[C@]43C)[C@@H]2C1` [listing 2 of 3 here], the solubility entry in series [3] is reported as “Insoluble”.

Consider `COC(=O)[C@@]1(C)CC[C@]2(C)CC[C@]3(C)C(=CC(=O)[C@@H]4[C@@]5(C)CC[C@H](OC(=O)CN)C(C)(C)[C@@H]5CC[C@]43C)[C@@H]2C1`, for which the Ki in series [1] is 19.8 µM; in series [2] it was above 100 µM. Also, in series [4], the Ratio Ki was below 0.2.

In the case of `CC1(C)[C@@H](O)CC[C@]2(C)[C@H]3C(=O)C=C4[C@@H]5C[C@@](C)(C(=O)NCCCCCN)CC[C@]5(C)CC[C@@]4(C)[C@]3(C)CC[C@@H]12`, the Ki in series [1] and in series [2] was above 100 µM throughout.

As for `CC(C)(C)OC(=O)NCCCNC(=O)[C@@]1(C)CC[C@]2(C)CC[C@]3(C)C(=CC(=O)[C@@H]4[C@@]5(C)CC[C@H](O)C(C)(C)[C@@H]5CC[C@]43C)[C@@H]2C1`, the Ki in series [1] and in series [2] was above 10 µM in each case.

In the case of `COC(=O)[C@@]1(C)CC[C@]2(C)CC[C@]3(C)C(=CC(=O)[C@@H]4[C@@]5(C)CC[C@H](OC(=O)[C@H](C)N)C(C)(C)[C@@H]5CC[C@]43C)[C@@H]2C1` [listing 3 of 3 here], the Ki in series [1] was 20.8 µM; in series [2], above 100 µM.

For `COC(=O)[C@@]1(C)CC[C@]2(C)CC[C@]3(C)C(=CC(=O)[C@@H]4[C@@]5(C)CC[C@H](OC(=O)[C@@H](N)CCCN)C(C)(C)[C@@H]5CC[C@]43C)[C@@H]2C1`, the solubility result in series [3] is listed as “Insoluble”.

For the molecule `COC(=O)[C@@]1(C)CC[C@]2(C)CC[C@]3(C)C(=CC(=O)[C@@H]4[C@@]5(C)CC[C@H](OC(=O)[C@@H](C)N)C(C)(C)[C@@H]5CC[C@]43C)[C@@H]2C1`, the figures for the Ki in series [1] and in series [2] were 17.7 µM and above 100 µM, respectively. In addition, the Ratio Ki in series [4] was below 0.18.

In the case of `COC(=O)[C@@]1(C)CC[C@]2(C)CC[C@]3(C)C(=CC(=O)[C@@H]4[C@@]5(C)CC[C@H](OC(=O)[C@@H](N)CC(C)C)C(C)(C)[C@@H]5CC[C@]43C)[C@@H]2C1`, the solubility entry in series [3] was “Insoluble”.

For `CNCC(=O)O[C@H]1CC[C@]2(C)[C@H]3C(=O)C=C4[C@@H]5C[C@@](C)(C(=O)OC)CC[C@]5(C)CC[C@@]4(C)[C@]3(C)CC[C@H]2C1(C)C`, the Ki in series [1] was 20.4 µM; in series [2], above 100 µM. Further, in series [4], the Ratio Ki was below 0.21.

For the molecule `COC(=O)[C@@]1(C)CC[C@]2(C)CC[C@]3(C)C(=CC(=O)[C@@H]4[C@@]5(C)CC[C@H](OC(=O)[C@@H](N)CCC(=O)O)C(C)(C)[C@@H]5CC[C@]43C)[C@@H]2C1`, the values for the Ki in series [1] and in series [2] were 18.9 µM and above 100 µM, respectively. Also, in series [4], the Ratio Ki was below 0.19.

For the molecule `COC(=O)[C@@]1(C)CC[C@]2(C)CC[C@]3(C)C(=CC(=O)[C@@H]4[C@@]5(C)CC[C@H](OC(=O)[C@@H](N)CC(=O)OCc6ccccc6)C(C)(C)[C@@H]5CC[C@]43C)[C@@H]2C1`, the Ki in series [1] was 28.1 µM; in series [2], above 100 µM. Further, the Ratio Ki in series [4] was below 0.28.

`COC(=O)[C@@]1(C)CC[C@]2(C)CC[C@]3(C)C(=CC(=O)[C@@H]4[C@@]5(C)CC[C@H](OC(=O)[C@@H](N)Cc6ccccc6)C(C)(C)[C@@H]5CC[C@]43C)[C@@H]2C1`: the Ki is 20.7 µM in series [1] and above 100 µM in series [2]. The Ratio Ki in series [4] is below 0.21.

As to `CC1(C)[C@@H](O)CC[C@]2(C)[C@H]3C(=O)C=C4[C@@H]5C[C@@](C)(C(=O)OC/C=C/CBr)CC[C@]5(C)CC[C@@]4(C)[C@]3(C)CC[C@@H]12`, the Ki in series [1] was 29.6 µM; in series [2], above 40 µM. The Ratio Ki in series [4] was below 0.74.

For the molecule `CCOC(=O)[C@@]1(C)CC[C@]2(C)CC[C@]3(C)C(=CC(=O)[C@@H]4[C@@]5(C)CC[C@H](OC(=O)[C@H](Cc6ccccc6)NC(=O)OC(C)(C)C)C(C)(C)[C@@H]5CC[C@]43C)[C@@H]2C1`, the Ki in series [1] and in series [2] was above 2 µM each time.

As for `CC1(C)[C@@H](O)CC[C@]2(C)[C@H]3C(=O)C=C4[C@@H]5C[C@@](C)(C(=O)O)CC[C@]5(C)CC[C@@]4(C)[C@]3(C)CC[C@@H]12` [ENOXOLONE], the Ki in series [1] and in series [2] was above 100 µM each time.

Consider `COC(=O)CC[C@H](N)C(=O)O[C@H]1CC[C@]2(C)[C@H]3C(=O)C=C4[C@@H]5C[C@@](C)(C(=O)OC)CC[C@]5(C)CC[C@@]4(C)[C@]3(C)CC[C@H]2C1(C)C`, for which, in series [3], the solubility result was “Insoluble”.

Turning to `CC1(C)[C@@H](O)CC[C@]2(C)[C@H]3C(=O)C=C4[C@@H]5C[C@@](C)(C(=O)OCCBr)CC[C@]5(C)CC[C@@]4(C)[C@]3(C)CC[C@@H]12`, the values for the Ki in series [1] and in series [2] were 23.8 µM and above 100 µM, respectively. For the same molecule, the Ratio Ki in series [4] is below 0.24.

As to `C=CCCOC(=O)[C@@]1(C)CC[C@]2(C)CC[C@]3(C)C(=CC(=O)[C@@H]4[C@@]5(C)CC[C@H](O)C(C)(C)[C@@H]5CC[C@]43C)[C@@H]2C1`, the figures for the Ki in series [1] and in series [2] were 14.9 µM and above 100 µM, respectively. Further, the Ratio Ki in series [4] is below 0.15.

On to `COC(=O)[C@@]1(C)CC[C@]2(C)CC[C@]3(C)C(=CC(=O)[C@@H]4[C@@]5(C)CC[C@H](OC(=O)[C@@H](N)CCCCN)C(C)(C)[C@@H]5CC[C@]43C)[C@@H]2C1`, for which the inhibitory constant (Ki) in series [1] is 20 µM; in series [2] it was above 100 µM. Moreover, the Ratio Ki in series [4] is below 0.2.

For `COC(=O)[C@@]1(C)CC[C@]2(C)CC[C@]3(C)C(=CC(=O)[C@@H]4[C@@]5(C)CC[C@H](OC(=O)[C@@H](N)CC(=O)O)C(C)(C)[C@@H]5CC[C@]43C)[C@@H]2C1`, the values for the Ki in series [1] and in series [2] were 16.2 µM and above 100 µM, respectively. For the same molecule, in series [4], the Ratio Ki was below 0.16.

Take `CC1(C)[C@@H](OC(=O)CN)CC[C@]2(C)[C@H]3C(=O)C=C4[C@@H]5C[C@@](C)(C(=O)O)CC[C@]5(C)CC[C@@]4(C)[C@]3(C)CC[C@@H]12`: the Ki in series [1] and in series [2] was above 100 µM in each case.

On to `COC(=O)[C@@]1(C)CC[C@]2(C)CC[C@]3(C)C(=CC(=O)[C@@H]4[C@@]5(C)CC[C@H](OC(=O)[C@@H]6CCCN6)C(C)(C)[C@@H]5CC[C@]43C)[C@@H]2C1`, for which the Ki was 23.5 µM in series [1] and above 100 µM in series [2]. In series [4], the Ratio Ki was below 0.24.

One may read the Ki as a measure of affinity in units of concentration, obtained from inhibition or displacement. Higher therefore signals lower affinity.

The record behind these values is ChEMBL document CHEMBL3286281, “Amino derivatives of glycyrrhetinic acid as potential inhibitors of cholinesterases” (Bioorg Med Chem, 2014).
